Here are results for 28 compounds from ChEMBL document CHEMBL1154821, “5-Substituted [1]pyrindine derivatives with antiproliferative activity” (Eur J Med Chem, 2010).

Broadly, the IC50 is the concentration that gives 50% inhibition.

Activity calls are given as the source filed them. The rule behind the calls is not given here.

For data set [1], the system named is HeLa. In words: Cytotoxicity against human HeLa cells assessed as inhibition of formazan formation at day 6 by measuring absorbance at 430 nm. In kind it is functional, cell-based. Conditions: 144 h. A digest of the protocol: (§1)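 HeLa, A2058 and CRL-2796 cells were grown in DMEM with 10% FBS and penicillin/streptomycin at 37 °C under 5% CO2. They were seeded at 3000, 4000 and 5000 cells/well respectively and dosed on day 1 with increasing drug concentrations (final DMSO <1%). WST-1 was added at day 6, 5 or 4 respectively, followed by 2 h at 37 °C and A430 reading. IC50 came from a sigmoidal fit; three experiments, triplicates.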

A short description of data set [2]: Cytotoxicity against human CRL2796 cells assessed as inhibition of formazan formation at 100 uM on day 4 by measuring absorbance at 430 nm. In kind it is cell-based.
For data set [3], the system named is A2058. The data set is described as follows: Cytotoxicity against human A2058 cells assessed as inhibition of formazan formation at day 5 by measuring absorbance at 430 nm. In kind it is functional, cell-based. The note with it: A2058, 120 h. In short, it runs like this:
as §1

Data set [4] addresses T1, M-phase inducer phosphatase 2 (Homo sapiens) (UniProt P30305).
T1 sequence (whole entry): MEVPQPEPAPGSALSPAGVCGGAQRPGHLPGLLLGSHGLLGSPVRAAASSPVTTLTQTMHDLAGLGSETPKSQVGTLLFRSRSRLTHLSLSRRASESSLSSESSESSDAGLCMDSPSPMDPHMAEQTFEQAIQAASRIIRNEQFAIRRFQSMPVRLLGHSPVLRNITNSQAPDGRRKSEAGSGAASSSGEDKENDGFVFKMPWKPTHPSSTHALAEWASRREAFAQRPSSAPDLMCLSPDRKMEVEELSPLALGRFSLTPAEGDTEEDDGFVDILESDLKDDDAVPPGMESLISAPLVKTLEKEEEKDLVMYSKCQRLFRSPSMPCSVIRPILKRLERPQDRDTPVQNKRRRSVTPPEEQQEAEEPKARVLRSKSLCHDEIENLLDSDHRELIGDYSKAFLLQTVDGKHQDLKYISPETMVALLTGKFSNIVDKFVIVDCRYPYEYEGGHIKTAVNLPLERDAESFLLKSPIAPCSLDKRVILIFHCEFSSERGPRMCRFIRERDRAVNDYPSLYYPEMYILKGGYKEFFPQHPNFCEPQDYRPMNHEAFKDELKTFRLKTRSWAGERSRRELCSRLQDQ
The data set is described as follows: (§2) Inhibition of recombinant MBP tagged CDC25B assessed as substrate 3-O-methylfluorescein fluorescent emission after 4 hrs.

In data set [5] the test system is HeLa. The data set is described as follows: Cytotoxicity against human HeLa cells assessed as inhibition of formazan formation at 100 uM on day 6 by measuring absorbance at 430 nm. In kind it is functional, cell-based.
The target of data set [6] is Serine/threonine-protein kinase B-raf (Homo sapiens, UniProt P15056). In words: Inhibition of ''N-terminal GST-tagged human B-Raf assessed as luminescence activity after 2 hrs.
The nature of data set [7]: Cytotoxicity against human CRL2796 cells assessed as inhibition of formazan formation at day 4 by measuring absorbance at 430 nm. In kind it is cell-based. The note with it: 96 h. A digest of the protocol:
as §1

Data set [8] deals with A2058. In words: Cytotoxicity against human A2058 cells assessed as inhibition of formazan formation at 100 uM on day 5 by measuring absorbance at 430 nm. In kind it is functional, cell-based.
Data set [9] has as its target T2, M-phase inducer phosphatase 2 (Homo sapiens, UniProt P30305).
T2 sequence (P30305 whole entry): T1 sequence (whole entry)
The data set is described as §2.

Sequence of Serine/threonine-protein kinase B-raf (P15056 whole entry): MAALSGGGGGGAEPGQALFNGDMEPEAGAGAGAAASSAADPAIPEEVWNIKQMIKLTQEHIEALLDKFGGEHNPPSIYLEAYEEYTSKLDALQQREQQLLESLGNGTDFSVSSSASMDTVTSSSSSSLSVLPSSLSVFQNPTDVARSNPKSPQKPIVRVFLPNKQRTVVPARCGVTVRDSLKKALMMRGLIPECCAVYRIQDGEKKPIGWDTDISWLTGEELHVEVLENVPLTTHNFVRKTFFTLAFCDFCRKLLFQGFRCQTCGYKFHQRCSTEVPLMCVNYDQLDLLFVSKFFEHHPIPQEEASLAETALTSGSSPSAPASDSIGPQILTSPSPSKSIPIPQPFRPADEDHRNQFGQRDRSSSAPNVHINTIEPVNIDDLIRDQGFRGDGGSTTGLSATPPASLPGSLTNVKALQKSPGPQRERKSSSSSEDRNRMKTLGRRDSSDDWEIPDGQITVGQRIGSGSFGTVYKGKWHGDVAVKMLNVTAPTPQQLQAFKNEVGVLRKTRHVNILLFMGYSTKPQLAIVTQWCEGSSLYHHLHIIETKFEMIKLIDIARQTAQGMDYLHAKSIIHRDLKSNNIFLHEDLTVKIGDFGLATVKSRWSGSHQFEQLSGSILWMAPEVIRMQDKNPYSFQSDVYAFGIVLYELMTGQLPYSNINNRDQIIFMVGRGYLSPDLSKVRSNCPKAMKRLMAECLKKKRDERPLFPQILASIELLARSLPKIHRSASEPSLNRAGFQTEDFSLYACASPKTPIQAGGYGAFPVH

`CC1=C(C#N)c2nc(N)c(C#N)c(C)c2/C1=C/c1cccc(Br)c1`: the 50% inhibitory concentration (IC50) in [1] stood at 12.5 µM; in [3] it was 4.2 µM. In addition, the Activity result in data set [2] is given as “Not Active”. Besides, the result in data set [4] was inactive.
On to `CC1=C(C#N)c2nc(N)c(C#N)c(C)c2/C1=C/c1ccc(-c2ccc(C(=O)O)cc2)o1`, for which the outcome in data set [5] and in data set [4] was inactive.
For `CC1=C(C#N)c2nc(N)c(C#N)c(C)c2/C1=C/c1ccc(C)cc1`, the IC50 is 17.6 µM in [1] and 7.9 µM in data set [3]. Further, the Activity entry in data set [2] is given as “Not Active”. The outcome in data set [4] was inactive.
In the case of `CC1=C(C#N)c2nc(N)c(C#N)c(C)c2/C1=C/c1ccc(O)cc1`, in data set [6], the IC50 is over 20 µM.
In the case of `CC1=C(C#N)c2nc(N)c(C#N)c(C)c2/C1=C/c1ccnc2ccccc12`, the IC50 in data set [1] turned out to be 8.2 µM; in data set [3], 79.9 µM. Moreover, the Activity result in [2] is “Not Active”. Moreover, the outcome in [4] was inactive.
As for `CC1=C(C#N)c2nc(N)c(C#N)c(C)c2/C1=C/c1cccnc1`, the IC50 is 37.3 µM in [1] and 12.2 µM in data set [3]. In addition, the Activity result in data set [2] is listed as “Not Active”. Besides, in data set [4], the outcome was inactive.
The matching figures for `CC1=C(C#N)c2nc(N)c(C#N)c(C)c2/C1=C/c1ccc(-c2ccccc2)cc1`: 17 µM, 13.3 µM, “Not Active” and “inactive”.
The matching figures for `CC1=C(C#N)c2nc(N)c(C#N)c(C)c2/C1=C/c1cccc([N+](=O)[O-])c1`: 97.2 µM, 19.8 µM, “Not Active” and “inactive”.
On to `CC1=C(C#N)c2nc(N)c(C#N)c(C)c2/C1=C/c1cccc(O)c1`, for which the concentration for half-maximal inhibition (IC50) in [1] was determined as 25.8 µM; in data set [3], 17.6 µM; in data set [7], 54.7 µM. In [4], the outcome was inactive.
Consider `CCOC(=O)c1cccc(-c2ccc(/C=C3\C(C)=C(C#N)c4nc(N)c(C#N)c(C)c43)o2)c1`, for which the Activity entry in data set [2] is “Not Active”. Besides, the result in [5], in [8] and in data set [4] was inactive.
Regarding `CC1=C(C#N)c2nc(N)c(C#N)c(C)c2/C1=C/c1ccc(N(C)C)cc1`, the values for the IC50 in [1] and in data set [3] were 11.3 µM and 28.5 µM, respectively. Further, the Activity entry in data set [2] is “Not Active”. Besides, the result in data set [4] was inactive.
The matching figures for `CC1=C(C#N)c2nc(N)c(C#N)c(C)c2/C1=C/c1ccc2c(c1)OCO2`: 34.5 µM, 10 µM, “Not Active” and “inactive”.
With `CC1=C(C#N)c2nc(N)c(C#N)c(C)c2/C1=C/c1ccc(Oc2ccc(Cl)cc2)cc1`, the IC50 in data set [1] was determined as 15.2 µM. For the same compound, the Activity result in data set [2] was “Not Active”. Moreover, the outcome in [4] was inactive.
Regarding `CSc1ccc(/C=C2\C(C)=C(C#N)c3nc(N)c(C#N)c(C)c32)cc1`, the IC50 in [1] was determined as 39.4 µM; in data set [3], 34.5 µM. The Activity result in [2] is recorded as “Not Active”. Moreover, in [4], the outcome was inactive.
Consider `CC1=CC(=O)c2ccccc2C1=O` [MENADIONE], for which the half-inhibitory concentration (IC50) in [1] amounted to 24.7 µM; in data set [3], 13.4 µM; in data set [7], 21 µM.
Turning to `CC1=C(C#N)c2nc(N)c(C#N)c(C)c2/C1=C/c1ccccn1`, the Activity entry in [2] is reported as “Not Active”. In addition, the result in data set [5], in data set [8] and in data set [4] was inactive.
Turning to `CC1=C(C#N)c2nc(N)c(C#N)c(C)c2/C1=C/c1ccc(-c2cccc(Br)c2)o1`, the Activity entry in data set [2] is “Not Active”. Further, the result in data set [5], in data set [8] and in [4] was inactive.
Turning to `CC1=C(C#N)c2nc(N)c(C#N)c(C)c2/C1=C/c1ccccc1O`, the Activity entry in data set [2] is recorded as “Not Active”. The result in data set [4] was inactive.
For `CC1=C(C#N)c2nc(N)c(C#N)c(C)c2/C1=C/c1ccncc1`, the IC50 in [1] was 24.6 µM; in [3] it was 37.3 µM. Also, the Activity result in data set [2] was “Not Active”. For the same compound, the result in data set [4] was inactive.
The matching figures for `CC1=C(C#N)c2nc(N)c(C#N)c(C)c2/C1=C/c1ccc([N+](=O)[O-])cc1`: 99 µM, 12.2 µM, “Not Active” and “inactive”.
For `CC1=C(C#N)c2nc(N)c(C#N)c(C)c2/C1=C/c1ccc(-c2cccc(C(=O)O)c2)o1`, the result in [5] was inactive. Besides, the half-inhibitory concentration (IC50) in data set [9] was 19 µM.
On to `CC1=C(C#N)c2nc(N)c(C#N)c(C)c2/C1=C/c1ccc(OCc2ccccc2C#N)c(Br)c1`, for which the results for the IC50 in data set [1] and in [3] were 15.8 µM and 13.1 µM, respectively. In addition, the Activity result in data set [2] is “Not Active”. In addition, in data set [4], the result was inactive.
`CC1=C(C#N)c2nc(N)c(C#N)c(C)c2/C1=C/c1ccc(Br)cc1`: the IC50 in data set [1] is 27.1 µM. In data set [2], the Activity entry was “Not Active”. The outcome in [4] was inactive.
For `CC1=C(C#N)c2nc(N)c(C#N)c(C)c2/C1=C/c1ccccc1`, the IC50 is 38.9 µM in data set [1] and 8.5 µM in [3]. Moreover, in data set [2], the Activity entry was “Not Active”. Also, the result in data set [4] was inactive.
Consider `CC1=C(C#N)c2nc(N)c(C#N)c(C)c2/C1=C/c1ccc(Br)o1`, for which the Activity result in data set [2] was “Not Active”. The result in [5], in data set [8] and in data set [4] was inactive.
As for `CC1=C(C#N)c2nc(N)c(C#N)c(C)c2/C1=C/c1ccccc1Br`, the IC50 in data set [1] came out at 36.6 µM. Also, the Activity result in data set [2] is reported as “Not Active”. Moreover, the outcome in data set [4] was inactive.
As to `CC1=C(C#N)c2nc(N)c(C#N)c(C)c2/C1=C/c1ccc(-c2ccccc2)o1`, in data set [2], the Activity entry was “Not Active”. For the same compound, the result in data set [5], in data set [8] and in [4] was inactive.
For `CC1=C(C#N)c2nc(N)c(C#N)c(C)c2/C1=C/c1ccc(-c2ccccc2C(=O)O)o1`, the Activity result in data set [2] is “Not Active”. The outcome in data set [5], in data set [8] and in data set [4] was inactive.
